How the values were obtained:
Type in all cases: functional, tissue-based
Histamine H1 receptor [1] = molecular target: T1, Histamine H1 receptor (Cavia porcellus, UniProt P31389); assay: (§1) In vitro for histamine H1 receptor antagonist activity against histamine-induced contractions on isolated guinea pig ileum
In short: (§2)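 Isolated ileum from guinea pigs of either sex (~250 g), tested with racemates. Percent inhibition is taken against the submaximal contraction to 0.5 μM histamine without drug, with six observations per drug concentration. IC50 is the concentration giving 50% inhibition. pA2 = −log KB by Schild, where KB = B/(x−1) and x is the histamine half-maximal concentration ratio with/without antagonist.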

Histamine H1 receptor [2] = molecular target: T1, Histamine H1 receptor; assay: as §1; conditions: read-out: pA2 (converted)
Histamine H1 receptor [3] = molecular target: T1, Histamine H1 receptor; assay: Compound was tested in vitro for histamine H1-antagonist activity against histamine-induced contractions on isolated guinea pig ileum; in short: as §2

T1 sequence (P31389 whole entry): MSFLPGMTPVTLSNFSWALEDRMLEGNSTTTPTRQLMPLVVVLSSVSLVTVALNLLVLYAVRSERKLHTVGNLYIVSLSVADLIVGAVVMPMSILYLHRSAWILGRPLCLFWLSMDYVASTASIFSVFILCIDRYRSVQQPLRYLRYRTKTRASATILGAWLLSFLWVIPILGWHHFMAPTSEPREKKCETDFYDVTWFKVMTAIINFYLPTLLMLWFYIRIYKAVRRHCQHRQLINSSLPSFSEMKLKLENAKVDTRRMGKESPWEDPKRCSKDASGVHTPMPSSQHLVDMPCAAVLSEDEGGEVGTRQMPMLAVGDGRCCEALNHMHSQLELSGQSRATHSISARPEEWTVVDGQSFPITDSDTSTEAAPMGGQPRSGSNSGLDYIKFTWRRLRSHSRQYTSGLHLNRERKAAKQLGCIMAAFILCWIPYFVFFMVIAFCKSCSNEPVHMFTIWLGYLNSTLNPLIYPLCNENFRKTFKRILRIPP

Question: Which results are given for `CN(C)CCCN1C(=O)CSC1c1ccc(F)cc1` (configuration not stated)?
Answer: IC50 (Histamine H1 receptor [1]): 24000 nM; Kb (Histamine H1 receptor [2]): 79.4 nM

Question: How did the IC50 (Histamine H1 receptor [1]) turn out when `CN(C)CCN1C(=O)CSC1c1ccccc1` (configuration not stated) was run?
Answer: > 100000 nM

Question: For `CC(C)c1ccc(C2SCC(=O)N2CCCN(C)C)cc1` (configuration not stated), which IC50 (Histamine H1 receptor [1]) is on record?
Answer: 1000 nM

Question: What about the Kb (Histamine H1 receptor [2]) of the same molecule?
Answer: 2 nM

Question: How did the IC50 (Histamine H1 receptor [1]) turn out when `CN(C)CCCN1C(=O)CSC1c1ccc(N)cc1` (configuration not stated) was run?
Answer: 40000 nM

Question: And the Kb (Histamine H1 receptor [2])?
Answer: 1000 nM

Question: With `CN(C)CCCN1C(=O)CSC1c1cccc([N+](=O)[O-])c1` (configuration not stated) as the molecule, how does the IC50 (Histamine H1 receptor [1]) read?
Answer: > 100000 nM

Question: And the Kb (Histamine H1 receptor [2])?
Answer: 3980 nM

Question: What does the source list for `CN(C)CCCN1C(=O)CSC1c1ccc(Cl)cc1` (configuration not stated)?
Answer: IC50 (Histamine H1 receptor [1]): 21000 nM; Kb (Histamine H1 receptor [2]): 2510 nM

Question: With `CN(C)CCCN1C(=O)CSC1c1cccc(Br)c1` (configuration not stated) as the molecule, how does the IC50 (Histamine H1 receptor [1]) read?
Answer: 60000 nM

Question: And the Kb (Histamine H1 receptor [2])?
Answer: 398 nM

Question: Which results are given for `Cc1ccc(C2SCC(=O)N2CCCN(C)C)cc1` (configuration not stated)?
Answer: IC50 (Histamine H1 receptor [1]): 1200 nM; Kb (Histamine H1 receptor [2]): 5.01 nM

Question: Which results are given for `CN(C)CCCN1C(=O)CSC1c1ccccc1` (configuration not stated)?
Answer: IC50 (Histamine H1 receptor [1]): 20000 nM; Kb (Histamine H1 receptor [2]): 39.8 nM

Question: What does the source list for `CN(C)CCCN1C(=O)CSC1c1ccc(Br)cc1` (configuration not stated)?
Answer: IC50 (Histamine H1 receptor [1]): 2300 nM; Kb (Histamine H1 receptor [2]): 39.8 nM

Question: What does the source list for `CN(C)CCCN1C(=O)CSC1c1ccc([N+](=O)[O-])cc1` (configuration not stated)?
Answer: IC50 (Histamine H1 receptor [1]): > 100000 nM; Kb (Histamine H1 receptor [2]): 6310 nM

Question: How did the IC50 (Histamine H1 receptor [1]) turn out when `COc1cccc(C2SCC(=O)N2CCCN(C)C)c1` (configuration not stated) was run?
Answer: 25000 nM

Question: What about the Kb (Histamine H1 receptor [2]) of the same molecule?
Answer: 398 nM

Question: With `CN(C)CCCN1C(=O)CSC1c1cccc(F)c1` (configuration not stated) as the molecule, how does the IC50 (Histamine H1 receptor [1]) read?
Answer: 3100 nM

Question: And the Kb (Histamine H1 receptor [2])?
Answer: 398 nM

Question: Which results are given for `COc1ccc(C2SCC(=O)N2CCCN(C)C)cc1` (configuration not stated)?
Answer: IC50 (Histamine H1 receptor [1]): > 100000 nM; Kb (Histamine H1 receptor [2]): 10000 nM

Question: With `CN(C)CCCN1C(=O)CSC1c1cccc(Cl)c1` (configuration not stated) as the molecule, how does the IC50 (Histamine H1 receptor [1]) read?
Answer: 2200 nM

Question: What about the Kb (Histamine H1 receptor [2]) of the same molecule?
Answer: 631 nM

Question: With `CN(C)CCCN1C(=O)CSC1c1ccncc1` (configuration not stated) as the molecule, how does the IC50 (Histamine H1 receptor [3]) read?
Answer: > 100000 nM

Question: `Cc1cccc(C2SCC(=O)N2CCCN(C)C)c1` (configuration not stated) was tested. Which IC50 (Histamine H1 receptor [1]) did it give?
Answer: 5000 nM

Question: And the Kb (Histamine H1 receptor [2])?
Answer: 20 nM
